This is a sample that favours compounds with a hit; in the whole collection about 2.6% have one here.
SENP8 block-1: SENP8 protease inhibitors, primary screen, biochemical, luminescence. Sentrin-specific protease 8 (Homo sapiens), Q96LD8. inhibition, % at 10 µM. purified SENP8, Z-RLRGG-aminoluciferin cleavage. hit rate 1.2% among 330,000; in the data active = inhibition above about 50%
SENP8 block-2: human SENP8 protease inhibitors, primary screen, biochemical, fluorescence, Nedd8 protein substrate, uHTS. recombinant SENP8. inhibition, % at 20 µM. hit rate 0.64% among 360,000. AID 602440, 2012; in the data active = inhibition mostly above about 40%, no sharp cut-off; inactive = mostly below about 27%
Platelet DG rel: inhibitors of platelet dense granule secretion, primary screen, cell-based, MLPCN, human platelets; human platelet-rich plasma, SFLLRN dense granule ATP release, luminescence; AID 1663, 2009; hit rate 0.22% among 300,000; inhibition, %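 (compounds screened at 7.5 µM in platelet-rich plasma)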;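 active = mean replicate score, as percent of positive control, at or above 50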
SENP7 block: SENP7 protease inhibitors, primary screen, biochemical, luminescence, uHTS. recombinant SENP7, Z-RLRGG-aminoluciferin luminescence, 40 min. hit rate 1.5% among 330,000. inhibition, % at 5 µM. Sentrin-specific protease 7 (Homo sapiens), Q9BQF6;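 active = inhibition above about 50% at the single test dose, limit read from the data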;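 also: plate controls were DMSO with enzyme for no effect and no enzyme buffer wells for full effect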
Target sequence (Q9BQF6 706-1050 limits assumed): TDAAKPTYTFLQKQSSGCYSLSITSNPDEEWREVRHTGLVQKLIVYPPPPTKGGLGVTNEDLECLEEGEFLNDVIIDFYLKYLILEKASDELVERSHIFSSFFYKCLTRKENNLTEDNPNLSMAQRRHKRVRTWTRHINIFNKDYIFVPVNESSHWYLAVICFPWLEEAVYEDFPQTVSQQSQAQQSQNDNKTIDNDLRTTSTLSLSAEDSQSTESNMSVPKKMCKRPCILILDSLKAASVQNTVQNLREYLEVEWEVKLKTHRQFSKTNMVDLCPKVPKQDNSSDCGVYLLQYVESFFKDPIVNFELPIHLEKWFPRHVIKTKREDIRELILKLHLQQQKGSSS
SENP6 block: SENP6 protease inhibitors, primary screen, biochemical, luminescence, uHTS; inhibition, % at 10 µM; hit rate 1.8% among 330,000; AID 2599, 2010; Recombinant SENP6 catalytic domain, aminoluciferin luminescence; Sentrin-specific protease 6 (Homo sapiens), Q9GZR1;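 active = inhibition above about 50% at the single tested dose, limit read from the data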;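 also: plate controls were DMSO wells with enzyme for no effect and DMSO wells lacking enzyme for full effect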
SENP1 inh: human SENP1 catalytic domain inhibitors, primary screen, biochemical, FRET, uHTS; recombinant SENP1 catalytic domain, CyPet-SUMO1-YPet FRET cleavage; inhibition, % at 10 µM; hit rate 0.21% among 360,000;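 active = inhibition at least 30% at 10 µM, raw YFP signal under a set limit, fluorescence ratio 0.5 to 1.5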;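 also: 0% = enzyme with DMSO and 100% = no enzyme wells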
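Compound: 10 µM single point, 0.5% DMSO; Test system: hSENP1 catalytic domain, recombinant; Timing: 50 min reaction at room temperature; Technique: FRET, CFP and YFP emission; Control set: no-enzyme wells low, DMSO-plus-enzyme wells high control.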
SENP8 conf: SENP8 protease inhibitors, retest, confirmation, biochemical, luminescence, single concentration; shares compounds with SENP7 block; Recombinant SENP8, Z-RLRGG-aminoluciferin luminescence, 60 min; inhibition, % at 12.5 µM; hit rate 40% among 6,200;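 active = mean inhibition across replicates above about 50%, limit read from the data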
SENP6 confirm: SENP6 protease inhibitors, confirmation, biochemical, luminescence, single concentration | hit rate 58% among 6,200 | inhibition, % at 12.5 µM | shares compounds with SENP7 block | recombinant SENP6, Z-RLRGG-aminoluciferin luminescence
SENP7 confirm: SENP7 protease inhibitors, retest, confirmation, biochemical, luminescence, single concentration; shares compounds with SENP7 block; inhibition, % at 12.5 µM; hit rate 69% among 6,200; AID 488917, 2010; recombinant SENP7, Z-RLRGG-aminoluciferin luminescence, 40 min
Casp3 SENP sel: caspase-3 protease inhibitors, confirmation, selectivity assay for SENP inhibitor project, biochemical, single concentration. shares compounds with SENP7 block. hit rate 60% among 6,200. AID 488918, 2010. purified caspase-3, Z-DEVD-aminoluciferin luminescence, 60 min. inhibition, % at 12.5 µM;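 active = mean inhibition above about 50%, limit read from the data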;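 also: plate controls were enzyme with DMSO for no effect and wells without caspase-3 for full effect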
Target sequence (P42574 28-227 limits assumed): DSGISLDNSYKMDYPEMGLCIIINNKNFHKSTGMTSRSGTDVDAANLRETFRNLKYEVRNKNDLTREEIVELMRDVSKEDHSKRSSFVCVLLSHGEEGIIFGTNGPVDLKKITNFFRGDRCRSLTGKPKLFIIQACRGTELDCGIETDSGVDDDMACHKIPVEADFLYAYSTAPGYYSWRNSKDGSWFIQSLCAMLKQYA
SENP luc ctr: luminescence interference (SENP counter-screen); shares compounds with SENP7 block; Pre-incubated SENP8/Z-RLRGG-aminoluciferin, luciferase luminescence interference; inhibition, % at 12.5 µM; hit rate 39% among 6,200; AID 488919;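 active = mean inhibition above about 50% when retested at one dose, limit read from the data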;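 also: plate controls were DMSO wells with completed reaction for no effect and substrate without enzyme for full effect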
Active calls of the source: *; i = inactive; / = no result shown.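 The calls were made as follows, unless noted: active = mean inhibition above about 50% in the one-dose retest (limit read from the data); inactive = the rest.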

SMILES | SENP8 block-1 | SENP8 block-2 | Platelet DG rel | SENP7 block | SENP6 block | SENP1 inh | SENP8 conf | SENP6 confirm | SENP7 confirm | Casp3 SENP sel | SENP luc ctr
COC(=O)c1ccc(-c2nc(-c3cccs3)no2)cc1 | 87* | 5 | / | 98* | 92* | 1 | 78* | 88* | 89* | 88* | 38
O=C(Nc1ccc(COc2ccccc2)cc1)c1cccc([N+](=O)[O-])c1 | -4 | 16 | 1 | 63* | 9 | 1 | -1 | 0 | 2 | 6 | 5
Cc1csc(N2CCN(c3cc4c(cc3Cl)nc(-c3ccncc3)n4CCCN3CCCC3)CC2)n1 | -2 | -298 | 1 | 0 | -5 | 0 | / | / | / | / | /
COc1cccc(NC(=O)c2ccccc2F)c1 | 49 | -7 | / | 45 | 51* | 2 | 25 | 19 | 67* | 72* | 53*
O=C(NCC(c1ccco1)N1CCc2ccccc21)c1ccc([N+](=O)[O-])cc1 (centres undefined) | -7 | 8 | -1 | -6 | -12 | 2 | / | / | / | / | /
N=c1oc2cc(O)ccc2cc1C(=O)Nc1ccc(F)cc1 | 92* | -292 | 4 | 98* | 96* | -28 | 91* | 94* | 100* | 84* | 62*
Clc1cccc(-c2cc3nc4c(c(NCc5ccco5)n3n2)CCCC4)c1 | 53* | -266 | -16 | 26 | 81* | -4 | -4 | 8 | 3 | 7 | 4
Cc1cc(NC(=S)Nc2cccc3ccccc23)n[nH]1 | -11 | -138 | 2 | 5 | -4 | 2 | / | / | / | / | /
CC(C)OC(=O)c1cc2ccccc2[nH]1 | -6 | 0 | 2 | 1 | -6 | 2 | / | / | / | / | /
Cc1noc(C)c1COC(=O)c1ccc(-c2nc3ccccc3s2)s1 | 6 | i | -7 | 29 | 29 | -9 | / | / | / | / | /
COC(=O)c1ccc(COc2ccc(/C=N/Nc3cccc(C(=O)O)c3)cc2)cc1 | 7 | -3 | 2 | 2 | 35 | -2 | / | / | / | / | /
Cc1c(C(=O)Nc2nc3ccccc3[nH]2)oc2ccccc12 | 38 | -156 | 8 | 57* | 69* | -11 | -27 | 60* | 89* | 65* | 7
CCC(=O)Oc1ccc(-c2nc(-c3cccnc3)no2)cc1 | 97* | 25 | 81* | 99* | 97* | 2 | 99* | 100* | 103* | 99* | 98*
CSc1ccccc1NC(=O)c1cc2c(=O)n3ccccc3nc2s1 | -10 | -433 | -2 | 15 | -7 | -26 | / | / | / | / | /
Cc1ccc(COc2ccc3c(c2)OCO3)cc1 | 75* | 7 | 0 | 86* | 91* | 1 | 48 | 85* | 98* | 70* | 31
COc1ccc(C(=O)C2CCCN(C(=O)c3ccc4nccnc4c3)C2)c(C)c1 (centres undefined) | 7 | -2 | -5 | -7 | 57* | 3 | -21 | -17 | -8 | -8 | -5
Cc1c(O)ccc(/C(Cc2ccc3ccccc3n2)=N\O)c1O | -4 | 12 | 0 | -3 | -12 | -3 | / | / | / | / | /
COc1ccc(C(=O)Nc2ccccc2C(=O)N/N=C/c2cccc3ccccc23)cc1 | 4 | -30 | 92* | 63* | 60* | 5 | -11 | 22 | 42 | 45 | 2
Cc1cccc(NC(=O)NNC(=O)c2cc(-c3ccccc3Cl)nc3ccccc23)c1 | 14 | 23 | -7 | -4 | -11 | 2 | / | / | / | / | /
C/C(=N\OC(=O)c1ccccc1F)c1nccs1 | -6 | 16 | -1 | 79* | 79* | 1 | 60* | 53* | 92* | 6 | 33
COc1ccc(/C=C/c2ccc3cccc(O)c3n2)c(OC)c1OC | -10 | -134 | 3 | -4 | 5 | -3 | / | / | / | / | /
C=C(C)CSc1nc2sc3c(c2c(=O)n1-c1ccc(OC)cc1)CCN(C)C3 | -1 | / | -2 | 0 | 5 | / | / | / | / | / | /
COc1ccc(OC(=O)c2cc3ccccc3o2)cc1 | -54 | 14 | 3 | 71* | 61* | 4 | 12 | 29 | 89* | 35 | 20
CC(C)OCCCNC(=O)CCCC(=O)Nc1ccc(OCCc2ccccc2)cc1 | -10 | 12 | -6 | -12 | -8 | 2 | / | / | / | / | /
COc1ccc(-c2csc(NC3OC(=O)c4c3ccc(OC)c4OC)n2)cc1OC (centres undefined) | -14 | 12 | 2 | -13 | -20 | 1 | / | / | / | / | /
SMILES | SENP8 block-1 | SENP8 block-2 | Platelet DG rel | SENP7 block | SENP6 block | SENP1 inh | SENP8 conf | SENP6 confirm | SENP7 confirm | Casp3 SENP sel | SENP luc ctr
CCOC(=O)c1ccc(NC(=O)c2ccc(CN3CCc4ccccc4C3)cc2)cc1 | 3 | 34 | 5 | 9 | 17 | -2 | / | / | / | / | /
CC(=Nc1ccc(C)cc1C)c1sc2ccccc2c1O | 65* | -25 | 9 | 66* | 78* | -27 | 71* | 80* | 91* | 60* | 17
Cc1cccc(NC(=O)c2ccc(OC3CSC3)cc2)c1 | 91* | 14 | 35 | 97* | 94* | 0 | 66* | 89* | 99* | 93* | 61*
Cc1ccc(Nc2nc(=O)c3cc([N+](=O)[O-])ccc3s2)cc1 | 0 | 33 | -1 | -4 | -9 | 2 | / | / | / | / | /
COc1cccc(-n2c(SC3CCOC3=O)nc3ccccc3c2=O)c1 (centres undefined) | 1 | 7 | 6 | 3 | 1 | 0 | / | / | / | / | /
Cc1sc(NC(=O)c2ccccc2)c(C#N)c1-c1ccccc1 | 25 | -3 | 1 | -5 | 62* | -14 | 6 | -7 | 29 | 16 | 1
COc1ccc(N=Cc2c(O)[nH]c3ccccc23)cc1 | 66* | 11 | 18 | 68* | 28 | -42 | 2 | 83* | 99* | 76* | 18

Source: PubChem (several laboratories)
